Several values for one entry are separate records, joined by “and”; a condition that tells them apart may be missing. Equal entries are not always repeated.
Assays:
human [1] = assay: concentration in blood after dosing; negative times count back from the end of exposure; conditions: inhalation
Method in brief: (§1)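 Sampling and analytical methods are those of each source and frequently went unreported. The concentration-versus-time and amount-versus-time points were compiled from published in vivo toxicokinetic studies and two structured collections. Most were digitised from plot screenshots with WebPlotDigitizer, with others copied from tables, in the reported units.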

rat [2] = assay: concentration in lung after dosing; conditions: dosed: benzo[a]pyrene, inhalation, duration: 4 hr, F344
rat [3] = assay: concentration in plasma after dosing; conditions: dosed: benzo[a]pyrene, inhalation, duration: 4 hr, F344
rat [4] = assay: concentration in expired air after dosing; conditions: dosed: 1,1,2-trichloroethane, 501 ppm, inhalation, duration: 6 hr
rat [5] = assay: concentration in expired air after dosing; conditions: dosed: 1,1,2-trichloroethane, 501 ppm, inhalation, duration: 6 hr; remark: listed apart in the source
rat [6] = assay: concentration in blood after dosing; conditions: dosed: octane, inhalation, duration: 2 hr, male, Fischer-344
human [7] = assay: concentration in blood after dosing; conditions: dosed: 1,2,4-trimethylbenzene, inhalation, duration: 2 hr
Method in brief: as §1

CN1CCCC1=O [N-methyl-2-pyrrolidone]
human [1], dosed: N-methyl-2-pyrrolidone, male
Conditions | concentration in blood [ng/mL]
0 h, 10 mg/m^3, duration: 8 hr | 470
0.8235 h, 53 mg/m^3, duration: 8 hr | 2010
0.9269 h, 80 mg/m^3, duration: 6 hr 10min | 942
0.9412 h, 10 mg/m^3, duration: 8 hr | 503
0.9412 h, 24 mg/m^3, duration: 8 hr | 701
0.986 h, 10 mg/m^3, duration: 6 hr 10min | 194
0.986 h, 40 mg/m^3, duration: 6 hr 10min | 412
1.824 h, 24 mg/m^3, duration: 8 hr | 492
1.824 h, 53 mg/m^3, duration: 8 hr | 1300
1.882 h, 10 mg/m^3, duration: 8 hr | 244
1.932 h, 10 mg/m^3, duration: 6 hr 10min | 153
1.932 h, 80 mg/m^3, duration: 6 hr 10min | 723
2.109 h, 40 mg/m^3, duration: 6 hr 10min | 346
3.765 h, 10 mg/m^3, duration: 8 hr | 139
3.765 h, 24 mg/m^3, duration: 8 hr | 277
3.765 h, 53 mg/m^3, duration: 8 hr | 757
3.823 h, 40 mg/m^3, duration: 6 hr 10min | 253
3.823 h, 80 mg/m^3, duration: 6 hr 10min | 516
4.06 h, 10 mg/m^3, duration: 6 hr 10min | 146
7.882 h, 53 mg/m^3, duration: 8 hr | 305
7.941 h, 24 mg/m^3, duration: 8 hr | 189
8 h, 10 mg/m^3, duration: 8 hr | 123
18.01 h, 80 mg/m^3, duration: 6 hr 10min | 92.6
18.25 h, 40 mg/m^3, duration: 6 hr 10min | 18.6
18.6 h, 10 mg/m^3, duration: 6 hr 10min | 55.7
19.88 h, 53 mg/m^3, duration: 8 hr | 91.4
19.94 h, 10 mg/m^3, duration: 8 hr | 85.9
19.94 h, 24 mg/m^3, duration: 8 hr | 63.9
145 s, 80 mg/m^3, duration: 6 hr 10min | 1530

human [1], dosed: N-methyl-2-pyrrolidone, male, during exposure
Conditions | concentration in blood [ng/mL]
-281 s, 40 mg/m^3, duration: 6 hr 10min | 645
-212 s, 24 mg/m^3, duration: 8 hr | 806
-212 s, 53 mg/m^3, duration: 8 hr | 2610
-68 s, 10 mg/m^3, duration: 6 hr 10min | 308
-4.118 h, 53 mg/m^3, duration: 8 hr | 1610
-4 h, 10 mg/m^3, duration: 8 hr | 342
-4 h, 24 mg/m^3, duration: 8 hr | 971
-3.211 h, 80 mg/m^3, duration: 6 hr 10min | 963
-3.034 h, 10 mg/m^3, duration: 6 hr 10min | 182
-3.034 h, 40 mg/m^3, duration: 6 hr 10min | 449

ClC=C(Cl)Cl [trichloroethene]
human [1], dosed: trichloroethene, 100 ppmv, duration: 240 min, male
Conditions | concentration in blood [ng/mL]
0.2522 h | 634
0.3977 h | 426
0.9604 h | 198
1.911 h | 112
4.055 h | 4.16

human [1], dosed: trichloroethene, 100 ppmv, duration: 240 min, male, during exposure
Conditions | concentration in blood [ng/mL]
-226 s | 1170
-175 s | 1170
-3.513 h | 588
-3.022 h | 851
-2.029 h | 1100
-1.031 h | 1040

Oc1ccc2cc3ccc4cccc5ccc(c2c1)c3c45 [9-hydroxy benzo[a]pyrene]
Conditions | concentration in lung, 0.05 h [ng/mL] | concentration in lung, 1 h [ng/mL] | concentration in lung, 2 h [ng/mL] | concentration in lung, 4 h [ng/mL] | concentration in plasma, 0.5 h [ng/mL] | concentration in plasma, 1 h [ng/mL] | concentration in plasma, 2 h [ng/mL] | concentration in plasma, 4 h [ng/mL]
rat [2], 0.1 mg/m^3, female | 0.389 | 3.61 | 0.814 | 0.209 | – | – | – | –
rat [2], 0.1 mg/m^3, male | 0.387 | 3.82 | 1.62 | 0.206 | – | – | – | –
rat [2], 1 mg/m^3, female | 11.8 | 15.5 | 14.6 | 1.6 | – | – | – | –
rat [2], 1 mg/m^3, male | 4.34 | 14.2 | 4.36 | 2.55 | – | – | – | –
rat [2], 2.5 mg/m^3, female | 23.9 | 52.2 | 12.3 | 1.49 | – | – | – | –
rat [2], 2.5 mg/m^3, male | 21.7 | 48.1 | 8.15 | 3.18 | – | – | – | –
rat [3], 0.1 mg/m^3, female | – | – | – | – | 0.0614 | 0.243 | 0.122 | 0.00678
rat [3], 0.1 mg/m^3, male | – | – | – | – | 0.1 | 0.302 | 0.102 | 0.0105
rat [3], 1 mg/m^3, female | – | – | – | – | 0.339 | 5.95 | 0.303 | 0.00674
rat [3], 1 mg/m^3, male | – | – | – | – | 0.606 | 8.58 | 0.97 | 0.00272
rat [3], 2.5 mg/m^3, female | – | – | – | – | 4.93 | 29.3 | 5.63 | 0.276
rat [3], 2.5 mg/m^3, male | – | – | – | – | 5.6 | 33.1 | 7.14 | 0.363

ClCC(Cl)Cl [1,1,2-trichloroethane]
concentration in expired air [ng/mL]
Conditions | rat [4] | rat [5]
0.1604 h | – | 149
0.3009 h | – | 215
0.4836 h | 248 | 275
0.7365 h | 321 | 258
0.9895 h | 250 | 331
1.495 h | 233 | 272
2.493 h | 201 | –
2.507 h | – | 253
3.491 h | 225 | –
3.505 h | – | 180
3.996 h | 197 | 164
4.488 h | 185 | –
4.502 h | – | 139
4.98 h | 134 | 152
6.498 h | 67.1 | 75.2
6.989 h | 42.2 | 51.8
7.481 h | 36.1 | –
7.495 h | – | 24.6
7.987 h | 21.3 | 14.7
8.985 h | 11.1 | 6.7
9.996 h | 3.53 | 5.67
10.98 h | 2.46 | 3.53
13 min | 204 | –
223 s | 110 | –

CCCCCCCC [octane]
concentration in blood, rat [6]
Conditions | 0.1291 h | 0.3815 h | 0.705 h | 171 s | 183 s
1000 ppm | 3810 ng/mL and 4510 ng/mL | 1730 ng/mL and 2020 ng/mL | 777 ng/mL and 960 ng/mL | 5730 ng/mL and 7180 ng/mL | –
5000 ppm | – | – | – | – | 30200 ng/mL and 25900 ng/mL and 22800 ng/mL

Cc1ccc(C)c(C)c1 [1,2,4-trimethylbenzene]
concentration in blood [nM], human [7]
Conditions | 0.1793 h | 0.2345 h | 0.5655 h | 0.5931 h | 1.503 h | 2.579 h | 3.572 h
2 ppm | – | 67.7 | 52.6 | – | – | – | –
25 ppm | 970 | – | – | 459 | 658 | 404 | 314

concentration in blood [nM], human [1], dosed: 1,2,4-trimethylbenzene, duration: 2 hr
Conditions | 2 ppm | 25 ppm
0.1241 h | 249 | –
0.1793 h | – | 3640
0.2345 h | 237 | –
0.2621 h | – | 3110
0.5655 h | 164 | 2420
0.9793 h | 87.2 | –
1.062 h | – | 1610
1.476 h | 95.1 | –
1.531 h | – | 1360
1.972 h | – | 989
2.524 h | 75.3 | 863
2.966 h | 51.5 | –
3.186 h | – | 790
3.517 h | – | 683
3.959 h | – | 614
11.99 h | – | 171
21.97 h | – | 134
248 s | 288 | 4170

concentration in blood [nM], human [1], dosed: 1,2,4-trimethylbenzene, duration: 2 hr, during exposure
Conditions | 2 ppm | 25 ppm
-248 s | – | 7990
-50 s | 552 | –
-1.917 h | – | 2540
-1.89 h | 147 | –
-1.752 h | – | 3540
-1.724 h | 231 | –
-1.476 h | 291 | 4460
-1.255 h | – | 6030
-1.228 h | 327 | –
-1.007 h | – | 6090
-0.9793 h | 409 | –
-0.7862 h | – | 6910
-0.731 h | 433 | –
-0.4828 h | 516 | –
-0.4552 h | – | 7540
-0.2897 h | – | 7180
-0.2345 h | 506 | –

— EPA's CvTdb concentration-time database
